Assays:
[1] = Cytotoxicity against human MT4 cells incubated for 4 days by MTT assay; assay type: cell-based
Procedure, shortened: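 Uninfected MT-4 cells, 2.5 × 10^4/well, cultured with graded compound concentrations for 4 days; growth inhibition measured by MTT absorbance at 560 and 690 nm.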

[2] = tested on: Human immunodeficiency virus 1; assay: Inhibition of wild type HIV1 3B infected in human MT4 cells using cells pre-incubated with compound for 1 hr measured 4 days post viral infection by MTT assay; assay type: functional, organism-based; conditions: Human immunodeficiency virus 1, 3B
Procedure, shortened: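 MT-4 cells (2.5 × 10^4/well, RPMI 1640 + 10% FBS) exposed to compound dilutions 1 h, then infected with HIV-1 IIIB (MOI 0.001 or TCID50 4 to 10); after 4 days viability read by MTT absorbance at 560/690 nm; mean ± sd of three independent experiments.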

[3] = biological target: Human immunodeficiency virus type 1 integrase (Human immunodeficiency virus 1, UniProt Q7ZJM1); assay: Inhibition of HIV1 integrase strand transfer activity using pre-incubation and wash with Mg2+ cofactor by ELISA based microtiter plate integration assay
Chain of Human immunodeficiency virus type 1 integrase (Q7ZJM1 whole entry): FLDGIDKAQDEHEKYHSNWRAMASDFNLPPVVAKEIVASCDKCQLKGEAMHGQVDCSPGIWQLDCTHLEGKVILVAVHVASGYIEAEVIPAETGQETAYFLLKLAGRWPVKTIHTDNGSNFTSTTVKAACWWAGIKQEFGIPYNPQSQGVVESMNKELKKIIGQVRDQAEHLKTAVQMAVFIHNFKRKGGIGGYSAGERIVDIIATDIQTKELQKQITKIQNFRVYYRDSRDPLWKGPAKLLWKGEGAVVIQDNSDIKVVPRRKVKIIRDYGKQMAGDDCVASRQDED
Procedure, shortened: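 Preformed IN–substrate DNA complex on microtiter plate, unbound IN washed out; compound preincubated with complex 30 min at 30 °C in 30 mM MOPS pH 7.2, 10 mM DTT, 5% glycerol, 100 μg/mL BSA; Mg2+ 15 mM throughout; strand transfer started with digoxigenin-labeled target DNA, products quantified by anti-Dig ELISA; mean ± sd of three independent experiments.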

[4] = Terminal half life in fed rat at 1 mg/kg, iv measured up to 24 hrs; assay type: ADME, organism-based; parameters: dose 1 mg/kg, route intravenous; conditions: in vivo, read-out: beta t1/2 (converted)
Procedure, shortened: (§1)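 Intravenous 1 mg/kg, fed conditions; vehicle DMA/PEG/saline (1:4:5) for rats, 50 mM N-methylglucamine in 3% mannitol for dogs and monkeys; rat blood via jugular cannula; plasma collected up to 24 h, centrifuged 16000g 3 min, held at −20 °C; noncompartmental analysis.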

[5] = tested on: Human immunodeficiency virus 1; assay: Resistance index, ratio of IC50 for HIV1 3B containing integrase Y143R mutant to IC50 for wild type HIV1 3B; assay type: functional
Procedure, shortened: (§2)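 Integrase mutations introduced into pNL432 molecular clone; plasmids transfected into 293T cells, supernatants harvested after 2 days and stored at −80 °C. Mutant and wild-type viruses tested in HeLa-CD4 cells carrying HIV-1 LTR-driven β-galactosidase reporter. Fold change is mutant IC50 over wild-type IC50.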

[6] = tested on: Human immunodeficiency virus 1; assay: Resistance index, ratio of IC50 for HIV1 3B containing integrase Q148K mutant to IC50 for wild type HIV1 3B
[7] = Ratio of Plasma concentration in fed rat at 5 mg/kg, po measured at 24 hrs to IC50 for wild type HIV1 3B infected in human MT4 cells in presence of 20 mg/ml HSA
[8] = tested on: Human immunodeficiency virus 1; assay: Resistance index, ratio of IC50 for HIV1 3B containing integrase N155H mutant to IC50 for wild type HIV1 3B; assay type: functional; procedure, shortened: as §2
[9] = Half life in fed rat at 5 mg/kg, po measured up to 24 hrs; assay type: ADME, organism-based; parameters: dose 5 mg/kg, route oral; conditions: in vivo
[10] = Volume of distribution at steady state in fed cynomolgus monkey at 1 mg/kg, iv measured up to 24 hrs; assay type: ADME, organism-based, Macaca fascicularis; parameters: dose 1 mg/kg, route intravenous; conditions: in vivo, read-out: Vdss; procedure, shortened: as §1
[11] = Terminal half life in fed beagle dog at 1 mg/kg, iv measured up to 24 hrs; assay type: ADME, organism-based, Canis lupus familiaris; parameters: dose 1 mg/kg, route intravenous; conditions: in vivo, read-out: beta t1/2 (converted); procedure, shortened: as §1
[12] = Terminal half life in fed cynomolgus monkey at 1 mg/kg, iv measured up to 24 hrs; assay type: ADME, organism-based, Macaca fascicularis; parameters: dose 1 mg/kg, route intravenous; conditions: in vivo, read-out: beta t1/2 (converted); procedure, shortened: as §1
[13] = AUC (0 to infinity) in fed rat at 5 mg/kg, po measured up to 24 hrs; assay type: ADME, organism-based; parameters: time infinity, dose 5 mg/kg, route oral; conditions: plasma
[14] = Oral bioavailability in fed cynomolgus monkey at 5 mg/kg measured up to 24 hrs; assay type: ADME, organism-based, Macaca fascicularis; conditions: in vivo
[15] = Volume of distribution at steady state in fed rat at 1 mg/kg, iv measured up to 24 hrs; assay type: ADME, organism-based; parameters: dose 1 mg/kg, route intravenous; conditions: in vivo, read-out: Vdss; procedure, shortened: as §1
[16] = Volume of distribution at steady state in fed beagle dog at 1 mg/kg, iv measured up to 24 hrs; assay type: ADME, organism-based, Canis lupus familiaris; parameters: dose 1 mg/kg, route intravenous; conditions: in vivo, read-out: Vdss; procedure, shortened: as §1
[17] = Total clearance in fed rat at 1 mg/kg, iv measured up to 24 hrs; assay type: ADME, organism-based; parameters: dose 1 mg/kg, route intravenous; conditions: in vivo; procedure, shortened: as §1
[18] = Total clearance in fed cynomolgus monkey at 1 mg/kg, iv measured up to 24 hrs; assay type: ADME, organism-based, Macaca fascicularis; parameters: dose 1 mg/kg, route intravenous; conditions: in vivo; procedure, shortened: as §1
[19] = Inhibition of CYP450; assay type: ADME
[20] = Total clearance in fed beagle dog at 1 mg/kg, iv measured up to 24 hrs; assay type: ADME, organism-based, Canis lupus familiaris; parameters: dose 1 mg/kg, route intravenous; conditions: in vivo; procedure, shortened: as §1
[21] = Ratio of Plasma concentration in fed beagle dog at 5 mg/kg, po measured at 24 hrs to IC50 for wild type HIV1 3B infected in human MT4 cells in presence of 20 mg/ml HSA
[22] = Oral bioavailability in fed rat at 5 mg/kg measured up to 24 hrs; assay type: ADME, organism-based; conditions: in vivo
[23] = tested on: Human immunodeficiency virus 1; assay: Inhibition of wild type HIV1 3B infected in human MT4 cells using cells pre-incubated with compound for 1 hr measured 4 days post viral infection in presence of 20 mg/ml HSA by MTT assay; assay type: functional, organism-based; conditions: Human immunodeficiency virus 1, 3B
[24] = Ratio of Plasma concentration in fed cynomolgus monkey at 5 mg/kg, po measured at 24 hrs to IC50 for wild type HIV1 3B infected in human MT4 cells in presence of 20 mg/ml HSA
[25] = Oral bioavailability in fed beagle dog at 5 mg/kg measured up to 24 hrs; assay type: ADME, organism-based, Canis lupus familiaris; conditions: in vivo
[26] = Plasma concentration in fed rat at 5 mg/kg, po measured at 24 hrs; assay type: ADME, organism-based; parameters: dose 5 mg/kg, route oral
[27] = tested on: Human immunodeficiency virus 1; assay: Potency shift, ratio of IC50 for wild type HIV1 3B infected in human MT4 cells in presence of 20 mg/ml HSA to IC50 for wild type HIV1 3B infected in human MT4 cells in absence of HSA; assay type: functional
Procedure, shortened: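 MT-4 cells (2.5 × 10^4/well) preincubated 1 h with graded compound, then infected with HIV-1 IIIB (MOI 0.001 or TCID50 4 to 10), with or without human serum albumin 20 mg/mL; after 4 days viability read by MTT absorbance at 560/690 nm. Fold-shift = IC50 with HSA over IC50 without.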

COCCNC(=O)c1[nH]cc(C(=O)NCc2ccc(F)cc2)c(=O)c1O
CC50 at 96 h [1]: 16000 nM
IC50 [2]: 110 nM
IC50 [3]: 130 nM

O=C(NCCO)c1[nH]cc(C(=O)NCc2ccc(F)cc2)c(=O)c1O
CC50 at 96 h [1]: > 200000 nM
IC50 [2]: 5500 nM
IC50 [3]: 300 nM

NC(=O)c1[nH]cc(C(=O)NCc2ccc(F)cc2)c(=O)c1O
CC50 at 96 h [1]: 40000 nM
IC50 [2]: 5500 nM
IC50 [3]: 380 nM

CNC(=O)c1[nH]cc(C(=O)NCc2ccc(F)cc2)c(=O)c1O
CC50 at 96 h [1]: 8500 nM
IC50 [2]: 120 nM
IC50 [3]: 1300 nM

CN(C)C(=O)c1[nH]cc(C(=O)NCc2ccc(F)cc2)c(=O)c1O
CC50 at 96 h [1]: 5100 nM
IC50 [2]: 1600 nM
IC50 [3]: 540 nM

COC(=O)c1[nH]cc(C(=O)NCc2ccc(F)cc2)c(=O)c1O
half-life [4]: 4.7 h
Ratio IC50 [5]: 1.5
Ratio IC50 [6]: 200
Ratio [7]: 3.4
Ratio IC50 [8]: 21
half-life [9]: 4.2 h
CC50 at 96 h [1]: 19000 nM
Vd [10]: 0.3 L/kg
IC50 [2]: 10 nM
half-life [11]: 3.8 h
half-life [12]: 5.3 h
AUC(0-inf) [13]: 41200 ng·h/mL
bioavailability [14]: 22%
Vd [15]: 0.2 L/kg
IC50 [3]: 18 nM
Vd [16]: 0.14 L/kg
clearance [17]: 1.2 mL/min/kg
clearance [18]: 2.4 mL/min/kg
inhibition (INH) [19]: Not Active
clearance [20]: 0.84 mL/min/kg
Ratio [21]: 6
bioavailability [22]: 53%
IC50 [23]: 120 nM
Ratio [24]: 1.6
bioavailability [25]: 46%
concentration at 24 h [26]: 130 ng/mL
Ratio IC50 [27]: 12

O=C(O)c1[nH]cc(C(=O)NCc2ccc(F)cc2)c(=O)c1O
CC50 at 96 h [1]: > 200000 nM
IC50 [2]: 1400 nM
IC50 [3]: 10 nM

COc1cc2c(cc1Cc1cccc(Cl)c1F)c(=O)c(C(=O)O)cn2[C@H](CO)C(C)C [ELVITEGRAVIR]
IC50 [2]: 1.3 nM
IC50 [23]: 29 nM

Cc1nnc(C(=O)NC(C)(C)c2nc(C(=O)NCc3ccc(F)cc3)c(O)c(=O)n2C)o1 [RALTEGRAVIR]
IC50 [2]: 6.2 nM
IC50 [23]: 29 nM

Reference: ChEMBL document CHEMBL2169855, “Carbamoyl pyridone HIV-1 integrase inhibitors. 1. Molecular design and establishment of an advanced two-metal binding pharmacophore” (J Med Chem, 2012)
